Measured values of several laboratories.
Each line is one published result; the experiments were not run side by side.
Sample: plasma

| Compound | test system | setting | AUC(0-t) |
| --- | --- | --- | --- |
| CC(=O)O[C@@H]1CC[C@@]2(C)[C@@H](CC[C@]3(C)[C@@H]2C(=O)C=C2[C@@H]4[C@@H](C)[C@H](C)CC[C@]4(C)CC[C@]23C)[C@@]1(C)C(=O)O | female Wistar rat | oral, 1 mg/kg, single dose | 40900 ng·h/mL |
| CCCCC(=O)Nc1ccc(-c2ccc3ncn(CCC)c(=O)c3c2)cn1 | male rat | oral, 10 mg/kg | 1200 ng·h/mL |
| C[C@@]12C[C@@]3(O)O[C@@H](O1)[C@]1(COC(=O)c4ccccc4)[C@H]3C[C@@]12O[C@@H]1O[C@H](CO)[C@@H](O)[C@H](O)[C@H]1O | male Sprague-Dawley rat | oral, 80 mg/kg | 3.74 ng·h/mL |
| CCN(CC)Cc1ccc2cc(COC(=O)Nc3ccc(C(=O)NO)cc3)ccc2c1 | male Sprague-Dawley rat | oral, 10 mg/kg | 8490 ng·h/mL |
| C1=C/COCc2cc(ccc2OCCN2CCCC2)Nc2nccc(n2)-c2cccc(c2)COC/1 | male Sprague-Dawley rat | oral, 36 mg/kg | 3120 ng·h/mL |
| Cn1c(=O)c2[nH]cnc2n(C)c1=O | male Sprague-Dawley rat | intravenous, 11.25 mg/kg | 24900 ng·h/mL |
| CCCc1nc2c(C)cc(-c3nc4ccccc4n3C)cc2n1Cc1ccc(-c2ccccc2C(=O)O)cc1 | male Sprague-Dawley rat | oral, 8 mg/kg, single dose | 1940 ng·h/mL |
| COc1cc(-c2cc(C(C)=O)n3ccccc23)c(OC)cc1Cn1ccnc1 | male Sprague-Dawley rat | intravenous, 5 mg/kg | 4280 ng·h/mL |
| CC(=O)c1c(C)c2cnc(Nc3ccc(N4CCNCC4)cn3)nc2n(C2CCCC2)c1=O | male Sprague-Dawley rat | intravenous, 5 mg/kg | 1900 ng·h/mL |
| C=CC(=O)N1CCC[C@@H](n2nc(-c3ccc(Oc4ccccc4)cc3)c3c(N)ncnc32)C1 | rat | oral, 40 mg/kg | 304 ng·h/mL |
| C=CC(=O)N1CCC([C@@H]2CCNc3c(C(N)=O)c(-c4ccc(Oc5ccccc5)cc4)nn32)CC1 | Sprague-Dawley rat | oral, 16 mg/kg | 1450 ng·h/mL |
| COc1ccc(N(Cc2csc(-c3ccccc3)n2)C(=O)CCCCCC(=O)NO)cc1 | female Sprague-Dawley rat | oral, 30 mg/kg | 18.4 ng·h/mL |
| C[C@H]1Oc2cc(cnc2N)-c2c(nn(C)c2C#N)CN(C)C(=O)c2ccc(F)cc21 | male Sprague-Dawley rat | oral, 10 mg/kg | 3160 ng·h/mL |
| O=C1CCC(N2Cc3cc(C4CCN(Cc5ccccc5)CC4)ccc3C2=O)C(=O)N1 (stereo not drawn) | male Sprague-Dawley rat | oral, 3 mg/kg | 336 ng·h/mL |
| COc1nc(-c2cccc(-c3ccccc3)c2C)ccc1CNCCNC(=O)CCCCCCCCCCC(=O)N1CCN(CCNC(=O)c2cc3c(=O)n4cccc(C)c4nc3n(CCc3cccs3)c2=N)CC1 | male Sprague-Dawley rat | intravenous, 2 mg/kg | 1620 ng·h/mL |
| Cc1ccc2c(c1)C(=O)[C@]1(O)CCN(c3ccc4nc(C)ccc4c3)C1=N2.Cl | male rat | subcutaneous, 40 mg/kg, multiple doses, once daily | 20.4 µM·h |
| Nc1ccn([C@@H]2O[C@H](CO)[C@@H](O)C2(F)F)c(=O)n1 | male Sprague-Dawley rat | intravenous, 5 mg/kg | 160000 ng·h/mL |
| CONC(=O)c1cccc2c1cc(C)n2-c1nc2c(c(NCc3ccccc3)n1)CCCN2 | male Sprague-Dawley rat | intravenous, 1 mg/kg, single dose | 20.1 ng·h/mL |
